In ChEMBL document CHEMBL1811909, “Synthesis and antiproliferative activity of novel 2-aryl-4-benzoyl-imidazole derivatives targeting tubulin polymerization” (Bioorg Med Chem, 2011):

What was measured:
Liver microsomes [1] = assay: Metabolic stability of the compound in human liver microsomes at 0.5 uM up to 90 mins by LC-MS analysis; assay type: ADME, Microsome
Liver microsomes [2] = assay: Metabolic stability of the compound in human liver microsomes at […] up to 90 mins by LC-MS analysis; assay type: ADME, Microsome
In short: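 Aliquots were drawn at 5, 10, 20, 30, 60 and 90 min and quenched in acetonitrile containing internal standard. After centrifugation, supernatants were measured by LC-MS/MS to follow parent loss and derive half-life.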

Liver [3] = assay: Half life in mouse liver microsomes at 0.5 uM by LC-MS analysis; assay type: ADME, Microsome
In short: (§1)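 Compound at 0.5 µM incubated with 1 mg/mL liver microsomal protein at 37 °C with shaking. […] Samples taken at 5, 10, 20, 30, 60 and 90 min and quenched with acetonitrile containing internal standard. After centrifugation, the supernatant was analysed by LC-MS/MS.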

Liver microsomes [4] = assay: Half life in rat liver microsomes at 0.5 uM by LC-MS analysis; assay type: ADME, Microsome; in short: as §1
Liver [5] = assay: Metabolic stability of the compound in dog liver microsomes at 0.5 uM up to 90 mins by LC-MS analysis; assay type: ADME, Canis lupus familiaris, Microsome; in short: as §1
Bos taurus = organism: Bos taurus; assay: Inhibition of bovine brain tubulin polymerization after 15 mins by spectrophotometric analysis
In short: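 Bovine brain tubulin (>97% pure, 0.4 mg per assay) mixed with compound at 5, 10 or 20 µM, with 5% DMSO as vehicle control. Buffer: 80 mM PIPES, 2.0 mM MgCl2, 0.5 mM EGTA, 1 mM GTP, pH 6.9. Polymerization followed at 37 °C as absorbance at 340 nm, read every minute for 15 min.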

Stability (Liver microsomes [1]): Stable
Stability (Liver microsomes [2]): Stable
t1/2 (Liver [3]): 12 min
t1/2 (Liver microsomes [4]): 20 min
Stability (Liver [5]): Stable
inhibition (Bos taurus): Dose-dependent effect
SMILES: COc1cc(C(=O)c2c[nH]c(-c3ccc(C)cc3)n2)cc(OC)c1OC
